The subject of data set [1] is STAT3 phosphorylated on tyrosine 705 (pSTAT3). Description: G-CSF-induced intracellular STAT3 phosphorylation assay in AML cell lines. The data set is classed as cell-based, human. As to conditions: Kasumi-1 / Kasumi cells. In short, it runs like this:
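Kasumi-1 human AML cells (also other AML lines) were exposed to a concentration series of test compound and stimulated with G-CSF to induce STAT3 phosphorylation. Cells were then lysed, and STAT3 phosphorylated on Tyr705 was quantified with a fluorescent anti-pSTAT3 antibody. IC50 was taken from the concentration series; mean ±SD, n = 3.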

The nature of data set [2]: Stability in aqueous buffer under air. The data set is classed as physicochemical. As to conditions: C188–9: within 4 hours.

`COc1ccc(S(=O)(=O)Nc2cc(-c3c(O)ccc4ccccc34)c(O)c3ccccc23)cc1` [C188–9]: in data set [1], the “inhibition of G-CSF-induced STAT3 phosphorylation, result in words” value is listed as “exceptionally resistant”. Further, the “stability in aqueous buffer in air, result in words” value in data set [2] is reported as “Significant decomposition”.

Source of the values: article PMC7286531 (Organic & biomolecular chemistry, 2020).
